# According to ChEMBL document CHEMBL4190362, “Synthesis, biological evaluation and quantitative structure-active relationships of 1,3-thiazolidin-4-one derivatives. A promising chemical scaffold endowed with high antifungal potency and low cytotoxicity” (Eur J Med Chem, 2017):
# Columns and labels:
# Assay type in all cases: functional
# Staphylococcus aureus = assay: Antibacterial activity against Staphylococcus aureus assessed as inhibition of microbial growth incubated for 18 to 22 hrs by broth microdilution method
# Procedure, shortened: (§1)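 Broth microdilution in Mueller-Hinton II broth following NCCLS recommendations; compounds dissolved in DMSO.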
# Staphylococcus warneri = assay: Antibacterial activity against Staphylococcus warneri assessed as inhibition of microbial growth incubated for 18 to 22 hrs by broth microdilution method; procedure, shortened: as §1
# Enterococcus faecalis = assay: Antibacterial activity against Streptococcus faecalis assessed as inhibition of microbial growth incubated for 18 to 22 hrs by broth microdilution method; procedure, shortened: as §1
# Escherichia coli = assay: Antibacterial activity against Escherichia coli assessed as inhibition of microbial growth incubated for 18 to 22 hrs by broth microdilution method; procedure, shortened: as §1
# Proteus mirabilis = assay: Antibacterial activity against Proteus mirabilis assessed as inhibition of microbial growth incubated for 18 to 22 hrs by broth microdilution method; procedure, shortened: as §1
# Enterobacter = assay: Antibacterial activity against Enterobacter spp. assessed as inhibition of microbial growth incubated for 18 to 22 hrs by broth microdilution method; procedure, shortened: as §1
# Klebsiella oxytoca = assay: Antibacterial activity against Klebsiella oxytoca assessed as inhibition of microbial growth incubated for 18 to 22 hrs by broth microdilution method; procedure, shortened: as §1
# Candida albicans = assay: Antifungal activity against Candida albicans clinical isolates assessed as inhibition of microbial growth incubated for 24 hrs by broth microdilution method
# Procedure, shortened: (§2)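 Twenty-two clinical Candida isolates (8 C. albicans, 4 C. glabrata, 3 C. tropicalis, 3 C. krusei, 2 C. parapsilosis, 2 C. sake) were identified by colony morphology and biochemistry and subcultured at 35 °C for purity. Compounds were dissolved in DMSO and tested by broth microdilution in Sabouraud dextrose broth per NCCLS/CLSI/EUCAST guidance. Values are geometric mean MIC per species (µg/mL).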
# Nakaseomyces glabratus = assay: Antifungal activity against Candida glabrata clinical isolates assessed as inhibition of microbial growth incubated for 24 hrs by broth microdilution method; procedure, shortened: as §2
# Candida tropicalis = assay: Antifungal activity against Candida tropicalis clinical isolates assessed as inhibition of microbial growth incubated for 24 hrs by broth microdilution method; procedure, shortened: as §2
# Pichia kudriavzevii = assay: Antifungal activity against Candida krusei clinical isolates assessed as inhibition of microbial growth incubated for 24 hrs by broth microdilution method; procedure, shortened: as §2
# Candida parapsilosis = assay: Antifungal activity against Candida parapsilosis clinical isolates assessed as inhibition of microbial growth incubated for 24 hrs by broth microdilution method; settings: Lodderomyces parapsilosis; procedure, shortened: as §2
# [Candida] sake = Antifungal activity against Candida sake clinical isolates assessed as inhibition of microbial growth incubated for 24 hrs by broth microdilution method; settings: Fermentozyma sake; procedure, shortened: as §2
MIC (Staphylococcus aureus),MIC (Staphylococcus warneri),MIC (Enterococcus faecalis),MIC (Escherichia coli),MIC (Proteus mirabilis),MIC (Enterobacter),MIC (Klebsiella oxytoca),MIC (Candida albicans),MIC (Nakaseomyces glabratus),MIC (Candida tropicalis),MIC (Pichia kudriavzevii),MIC (Candida parapsilosis),MIC ([Candida] sake),SMILES
≥ 256 µg/mL,≥ 256 µg/mL,≥ 256 µg/mL,≥ 256 µg/mL,≥ 256 µg/mL,≥ 256 µg/mL,≥ 256 µg/mL,2 µg/mL,2 µg/mL,2 µg/mL,2 µg/mL,2 µg/mL,8 µg/mL,O=C1CS/C(=N/N=C\c2cccc([N+](=O)[O-])c2)N1Cc1ccccc1
≥ 256 µg/mL,≥ 256 µg/mL,≥ 256 µg/mL,≥ 256 µg/mL,≥ 256 µg/mL,≥ 256 µg/mL,≥ 256 µg/mL,256 µg/mL,256 µg/mL,256 µg/mL,256 µg/mL,256 µg/mL,256 µg/mL,O=C1CS/C(=N/N=C\c2ccncc2)N1Cc1ccccc1
≥ 256 µg/mL,≥ 256 µg/mL,≥ 256 µg/mL,≥ 256 µg/mL,≥ 256 µg/mL,≥ 256 µg/mL,≥ 256 µg/mL,256 µg/mL,4 µg/mL,128 µg/mL,128 µg/mL,128 µg/mL,128 µg/mL,C/C(=N/N=C1/SCC(=O)N1Cc1ccccc1)c1ccsc1
≥ 256 µg/mL,≥ 256 µg/mL,≥ 256 µg/mL,≥ 256 µg/mL,≥ 256 µg/mL,≥ 256 µg/mL,≥ 256 µg/mL,256 µg/mL,256 µg/mL,256 µg/mL,256 µg/mL,256 µg/mL,256 µg/mL,C/C(=N/N=C1/SCC(=O)N1Cc1ccccc1)c1ccco1
≥ 256 µg/mL,≥ 256 µg/mL,≥ 256 µg/mL,≥ 256 µg/mL,≥ 256 µg/mL,≥ 256 µg/mL,≥ 256 µg/mL,2 µg/mL,2 µg/mL,2 µg/mL,8 µg/mL,2 µg/mL,4 µg/mL,C/C(=N/N=C1/SCC(=O)N1Cc1ccccc1)c1ccccc1[N+](=O)[O-]
≥ 256 µg/mL,≥ 256 µg/mL,≥ 256 µg/mL,≥ 256 µg/mL,≥ 256 µg/mL,≥ 256 µg/mL,≥ 256 µg/mL,4 µg/mL,2 µg/mL,8 µg/mL,4 µg/mL,16 µg/mL,8 µg/mL,C/C(=N/N=C1/SCC(=O)N1Cc1ccccc1)c1cccc([N+](=O)[O-])c1
≥ 256 µg/mL,≥ 256 µg/mL,≥ 256 µg/mL,≥ 256 µg/mL,≥ 256 µg/mL,≥ 256 µg/mL,≥ 256 µg/mL,2 µg/mL,2 µg/mL,2 µg/mL,2 µg/mL,2 µg/mL,4 µg/mL,O=C1CS/C(=N/N=C\c2ccccc2[N+](=O)[O-])N1Cc1ccccc1
≥ 256 µg/mL,≥ 256 µg/mL,≥ 256 µg/mL,≥ 256 µg/mL,≥ 256 µg/mL,≥ 256 µg/mL,≥ 256 µg/mL,8 µg/mL,16 µg/mL,32 µg/mL,2 µg/mL,32 µg/mL,32 µg/mL,C/C(=N/N=C1/SCC(=O)N1Cc1ccccc1)c1ccncc1
≥ 256 µg/mL,≥ 256 µg/mL,≥ 256 µg/mL,≥ 256 µg/mL,≥ 256 µg/mL,≥ 256 µg/mL,≥ 256 µg/mL,8 µg/mL,8 µg/mL,8 µg/mL,8 µg/mL,8 µg/mL,8 µg/mL,C/C(=N/N=C1/SCC(=O)N1Cc1ccccc1)C1CCCCC1
≥ 256 µg/mL,≥ 256 µg/mL,≥ 256 µg/mL,≥ 256 µg/mL,≥ 256 µg/mL,≥ 256 µg/mL,≥ 256 µg/mL,8 µg/mL,8 µg/mL,8 µg/mL,8 µg/mL,8 µg/mL,8 µg/mL,O=C1CS/C(=N/N=C2CCCCCCC2)N1Cc1ccccc1
≥ 256 µg/mL,≥ 256 µg/mL,≥ 256 µg/mL,≥ 256 µg/mL,≥ 256 µg/mL,≥ 256 µg/mL,≥ 256 µg/mL,256 µg/mL,8 µg/mL,256 µg/mL,128 µg/mL,128 µg/mL,128 µg/mL,C/C(=N/N=C1/SCC(=O)N1Cc1ccccc1)c1ccc(Cl)s1
≥ 256 µg/mL,≥ 256 µg/mL,≥ 256 µg/mL,≥ 256 µg/mL,≥ 256 µg/mL,≥ 256 µg/mL,≥ 256 µg/mL,4 µg/mL,4 µg/mL,16 µg/mL,16 µg/mL,4 µg/mL,16 µg/mL,O=C1CS/C(=N/N=C\c2ccccc2)N1Cc1ccccc1
≥ 256 µg/mL,≥ 256 µg/mL,≥ 256 µg/mL,≥ 256 µg/mL,≥ 256 µg/mL,≥ 256 µg/mL,≥ 256 µg/mL,4 µg/mL,4 µg/mL,4 µg/mL,4 µg/mL,16 µg/mL,2 µg/mL,O=C1CS/C(=N/N=C\c2ccccn2)N1Cc1ccccc1
≥ 256 µg/mL,≥ 256 µg/mL,≥ 256 µg/mL,≥ 256 µg/mL,≥ 256 µg/mL,≥ 256 µg/mL,≥ 256 µg/mL,8 µg/mL,4 µg/mL,8 µg/mL,4 µg/mL,4 µg/mL,8 µg/mL,C/C(=N/N=C1/SCC(=O)N1Cc1ccccc1)c1ccc([N+](=O)[O-])cc1
≥ 256 µg/mL,≥ 256 µg/mL,≥ 256 µg/mL,≥ 256 µg/mL,≥ 256 µg/mL,≥ 256 µg/mL,≥ 256 µg/mL,8 µg/mL,4 µg/mL,8 µg/mL,4 µg/mL,4 µg/mL,4 µg/mL,O=C1CS/C(=N/N=C\c2ccco2)N1Cc1ccccc1
≥ 256 µg/mL,≥ 256 µg/mL,≥ 256 µg/mL,≥ 256 µg/mL,≥ 256 µg/mL,≥ 256 µg/mL,≥ 256 µg/mL,8 µg/mL,4 µg/mL,128 µg/mL,4 µg/mL,4 µg/mL,4 µg/mL,C/C(=N/N=C1/SCC(=O)N1Cc1ccccc1)c1ccccc1
≥ 256 µg/mL,≥ 256 µg/mL,≥ 256 µg/mL,≥ 256 µg/mL,≥ 256 µg/mL,≥ 256 µg/mL,≥ 256 µg/mL,2 µg/mL,4 µg/mL,16 µg/mL,4 µg/mL,8 µg/mL,8 µg/mL,C/C(=N/N=C1/SCC(=O)N1Cc1ccccc1)c1cccs1
≥ 256 µg/mL,≥ 256 µg/mL,≥ 256 µg/mL,≥ 256 µg/mL,≥ 256 µg/mL,≥ 256 µg/mL,≥ 256 µg/mL,4 µg/mL,2 µg/mL,8 µg/mL,16 µg/mL,2 µg/mL,4 µg/mL,O=C1CS/C(=N/N=C\c2ccc([N+](=O)[O-])cc2)N1Cc1ccccc1
≥ 256 µg/mL,≥ 256 µg/mL,≥ 256 µg/mL,≥ 256 µg/mL,≥ 256 µg/mL,≥ 256 µg/mL,≥ 256 µg/mL,256 µg/mL,256 µg/mL,256 µg/mL,256 µg/mL,256 µg/mL,256 µg/mL,O=C1CS/C(=N/N=C\c2cccnc2)N1Cc1ccccc1
≥ 256 µg/mL,≥ 256 µg/mL,≥ 256 µg/mL,≥ 256 µg/mL,≥ 256 µg/mL,≥ 256 µg/mL,≥ 256 µg/mL,4 µg/mL,4 µg/mL,2 µg/mL,4 µg/mL,4 µg/mL,2 µg/mL,CC1=C(/C=N\N=C2\SCC(=O)N2Cc2ccccc2)C(C)(C)CC=C1
≥ 256 µg/mL,≥ 256 µg/mL,≥ 256 µg/mL,≥ 256 µg/mL,≥ 256 µg/mL,≥ 256 µg/mL,≥ 256 µg/mL,8 µg/mL,8 µg/mL,8 µg/mL,32 µg/mL,32 µg/mL,32 µg/mL,O=C1CS/C(=N/N=C\c2cccs2)N1Cc1ccccc1
≥ 256 µg/mL,≥ 256 µg/mL,≥ 256 µg/mL,≥ 256 µg/mL,≥ 256 µg/mL,≥ 256 µg/mL,≥ 256 µg/mL,256 µg/mL,16 µg/mL,28 µg/mL,256 µg/mL,256 µg/mL,256 µg/mL,C/C(=N/N=C1/SCC(=O)N1Cc1ccccc1)c1ccccn1
≥ 256 µg/mL,≥ 256 µg/mL,≥ 256 µg/mL,≥ 256 µg/mL,≥ 256 µg/mL,≥ 256 µg/mL,≥ 256 µg/mL,2 µg/mL,2 µg/mL,2 µg/mL,2 µg/mL,2 µg/mL,2 µg/mL,C/C(=N/N=C1\NC(=O)CS1)c1ccc(/C(C)=N\N=C2/NC(=O)CS2)cc1
